# Reference: ChEMBL document CHEMBL3085721, “Nonhydrolyzable ATP analogues as selective inhibitors of human NPP1: a combined computational/experimental study” (J Med Chem, 2013)
# Legend:
# [1] = target: T1, Ectonucleoside triphosphate diphosphohydrolase 2 (Homo sapiens) (UniProt Q9Y5L3); assay: Inhibition of human NTPDase2 assessed as amount of inorganic phosphate released using ATP as the substrate preincubated at 100 uM for 3 mins before substrate addition after 15 mins by malachite green reagent method
# T1 sequence (whole entry): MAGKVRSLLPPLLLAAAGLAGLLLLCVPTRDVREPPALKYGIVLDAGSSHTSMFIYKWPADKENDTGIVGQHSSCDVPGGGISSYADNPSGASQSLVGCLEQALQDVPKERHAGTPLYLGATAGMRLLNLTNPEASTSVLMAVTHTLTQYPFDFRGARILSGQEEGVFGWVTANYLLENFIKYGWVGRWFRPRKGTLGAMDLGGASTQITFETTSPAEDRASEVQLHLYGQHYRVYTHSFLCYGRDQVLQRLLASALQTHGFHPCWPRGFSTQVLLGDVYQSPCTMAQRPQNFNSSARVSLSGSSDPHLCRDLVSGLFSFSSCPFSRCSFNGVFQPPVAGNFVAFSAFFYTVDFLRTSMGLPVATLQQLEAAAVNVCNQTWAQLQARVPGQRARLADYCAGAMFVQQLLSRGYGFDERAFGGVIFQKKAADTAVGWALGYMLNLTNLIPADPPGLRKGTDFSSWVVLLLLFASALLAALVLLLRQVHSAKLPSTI
# How it was run: (§1)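 Crude extracts of COS-7 cells transiently transfected with human NTPDase1, -2, -3 or -8, preincubated 3 min at 37 °C in Tris-Ringer medium pH 7.4 with analogue (final 100 μM). Started with 100 μM ATP, stopped after 15 min with malachite green; released Pi read at 630 nm. ATP alone set as 100%. Mean ± SD of 3−6 experiments in triplicate.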
# [2] = target: T2, Ectonucleoside triphosphate diphosphohydrolase 1 (Homo sapiens) (UniProt P49961); assay: Inhibition of human NTPDase1 assessed as amount of inorganic phosphate released using ATP as the substrate preincubated at 100 uM for 3 mins before substrate addition after 15 mins by malachite green reagent method; how it was run: as §1
# T2 sequence (whole entry): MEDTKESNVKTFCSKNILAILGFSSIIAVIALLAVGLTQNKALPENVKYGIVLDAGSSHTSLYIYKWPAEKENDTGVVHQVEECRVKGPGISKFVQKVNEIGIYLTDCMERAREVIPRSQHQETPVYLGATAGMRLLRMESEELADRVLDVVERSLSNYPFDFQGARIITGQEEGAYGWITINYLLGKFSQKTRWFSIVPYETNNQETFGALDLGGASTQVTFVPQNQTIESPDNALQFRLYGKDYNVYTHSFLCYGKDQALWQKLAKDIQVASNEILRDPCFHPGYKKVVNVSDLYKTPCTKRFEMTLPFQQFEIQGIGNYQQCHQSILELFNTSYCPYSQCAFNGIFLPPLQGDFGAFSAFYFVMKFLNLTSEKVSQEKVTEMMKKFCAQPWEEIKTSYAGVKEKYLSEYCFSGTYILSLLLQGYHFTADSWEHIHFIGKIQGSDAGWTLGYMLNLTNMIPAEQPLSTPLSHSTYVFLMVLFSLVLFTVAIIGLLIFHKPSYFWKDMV
# [3] = target: T3, Ectonucleotide pyrophosphatase/phosphodiesterase family member 3 (Homo sapiens) (UniProt O14638); assay: Inhibition of human NPP3 expressed in COS7 cells assessed as production of p-nitrophenol using pnp-TMP as the substrate preincubated at 100 uM for 3 mins before substrate addition measured after 15 mins […]; type: cell-based; conditions: COS-7
# T3 sequence (whole entry): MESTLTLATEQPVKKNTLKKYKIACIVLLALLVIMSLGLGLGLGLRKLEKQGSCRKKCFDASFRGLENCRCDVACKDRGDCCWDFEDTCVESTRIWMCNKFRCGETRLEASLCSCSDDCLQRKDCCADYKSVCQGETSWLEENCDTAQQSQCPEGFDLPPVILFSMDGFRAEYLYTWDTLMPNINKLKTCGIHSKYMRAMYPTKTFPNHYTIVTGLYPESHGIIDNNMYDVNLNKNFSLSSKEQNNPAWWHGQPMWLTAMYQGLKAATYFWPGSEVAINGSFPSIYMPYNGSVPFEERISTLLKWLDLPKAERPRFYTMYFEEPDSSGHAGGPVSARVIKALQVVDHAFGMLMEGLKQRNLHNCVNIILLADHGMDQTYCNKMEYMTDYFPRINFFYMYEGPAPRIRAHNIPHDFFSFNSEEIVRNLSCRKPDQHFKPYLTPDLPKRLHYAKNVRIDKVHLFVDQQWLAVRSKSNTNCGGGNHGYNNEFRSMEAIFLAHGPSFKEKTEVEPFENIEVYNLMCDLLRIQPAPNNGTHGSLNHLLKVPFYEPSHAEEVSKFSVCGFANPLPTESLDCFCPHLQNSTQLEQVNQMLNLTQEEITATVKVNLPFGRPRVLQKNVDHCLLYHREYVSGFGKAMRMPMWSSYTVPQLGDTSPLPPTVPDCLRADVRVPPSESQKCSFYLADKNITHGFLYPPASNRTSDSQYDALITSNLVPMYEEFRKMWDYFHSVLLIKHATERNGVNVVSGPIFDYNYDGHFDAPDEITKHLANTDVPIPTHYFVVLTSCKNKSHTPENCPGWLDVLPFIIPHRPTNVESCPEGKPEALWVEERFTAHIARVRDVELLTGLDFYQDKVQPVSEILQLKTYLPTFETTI
# How it was run: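 Crude extracts of COS-7 cells transiently transfected with human NPP1 or NPP3, preincubated 3 min at 37 °C in 1 mM CaCl2, 140 mM NaCl, 5 mM KCl, 50 mM Tris pH 8.5 with analogue at 100 μM. Reaction started with 100 μM pnp-TMP; p-nitrophenol at 410 nm after 15 min. Activity without analogue set as 100%. Mean ± SD of 3−6 experiments in triplicate.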
SMILES,inhibition [1] [%],inhibition [2] [%],inhibition [3] [%]
B[P@@](=O)(OC[C@H]1O[C@@H](n2cnc3c(N)ncnc32)[C@H](O)[C@@H]1O)OP(=O)(O)CP(=O)(O)O,< 18,< 18,
CSc1nc(N)c2ncn([C@@H]3O[C@H](COP(=O)(O)C(F)(F)P(=O)(O)O)[C@@H](O)[C@H]3O)c2n1,< 18,< 18,50

# The remaining lines, values ahead:
inhibition [1] [%],inhibition [2] [%],inhibition [3] [%],SMILES
< 18,< 18,,B[P@](=O)(OC[C@H]1O[C@@H](n2cnc3c(N)nc(SC)nc32)[C@H](O)[C@@H]1O)OP(=O)(O)CP(=O)(O)O
50,50,50,B[P@@](=O)(OC[C@H]1O[C@@H](n2cnc3c(N)nc(SC)nc32)[C@H](O)[C@@H]1O)OP(=O)(O)C(F)(F)P(=O)(O)O
< 18,< 18,,B[P@](=O)(OC[C@H]1O[C@@H](n2cnc3c(N)ncnc32)[C@H](O)[C@@H]1O)OP(=O)(O)CP(=O)(O)O
